In one data set the test system is Candida albicans. As to the kind of experiment: Antifungal activity against Candida albicans. Format: functional, organism-based. In short, it runs like this:
(§1)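 Samples in DMSO serially diluted in 0.9% saline, tested in duplicate; inocula set against 0.5 McFarland standard (absorbance 630 nm) and diluted in broth to recommended levels. Growth, solvent and media controls included. Read at 630 nm, or fluorescence 544ex/590em for M. intracellulare (modified Alamar Blue), before and after incubation; IC50 from percent growth versus concentration.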

Data set [1] concerns Mycobacterium intracellulare. Kind of data set: Antimicrobial activity against Mycobacterium intracellular. The class given is functional, organism-based. In short, it runs like this: as §1
In another data set the test system is Leishmania donovani. As to the kind of experiment: Antileishmanial activity against Leishmania donovani promastigotes after 48 hrs by Alamar blue assay. The class given is functional, organism-based. In short, it runs like this: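 L. donovani promastigotes grown in RPMI 1640 + 10% fetal calf serum at 26 °C; 3-day culture diluted to 5 × 10^5/mL, drug dilutions made directly in suspension, 48 h at 26 °C. Alamar blue fluorescence 544 nm ex/590 nm em; IC50 and IC90 from percent growth vs concentration curves.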

The subject of data set [2] is Plasmodium falciparum. Kind of data set: Antimalarial activity against Plasmodium falciparum W2. Format: functional, organism-based. In short, it runs like this:
(§2)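 P. falciparum-infected erythrocytes at 2% parasitemia, 2% hematocrit in RPMI 1640 with 10% human serum and 60 µg/mL amikacin, exposed to serial dilutions 72 h at 37 °C under 90% N2/5% O2/5% CO2. Parasite LDH measured with Malstat reagent then NBT/PES, stopped with 5% acetic acid, A650; IC50 from dose–response. DMSO 0.25% vehicle.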

The test system of data set [3] is Plasmodium falciparum. As to the kind of experiment: Antimalarial activity against Plasmodium falciparum D6. The class given is functional, organism-based. In outline: as §2
For the next data set, the system named is Staphylococcus aureus. Kind of data set: Antibacterial activity against methicillin-resistant Staphylococcus aureus. The class given is functional, organism-based. In outline: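 Samples in DMSO, serially diluted in 0.9% saline, tested in duplicate. Inoculum set against the 0.5 McFarland standard by absorbance at 630 nm, then diluted in broth. Growth, solvent and media controls included. Absorbance read at 630 nm before and after incubation. IC50 taken from percent growth versus concentration. Inactivity was scored at 20 µg/mL.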

The test system of data set [4] is LLC-PK1. Kind of data set: Cytotoxicity against LLC-PK1 cells by neutral red assay. Format: cell-based. Particulars: Sus scrofa. In outline: (§3)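 Cells seeded 25,000/well, grown 24 h, then exposed to samples 48 h; viable cells quantified by neutral red uptake. IC50 taken from logarithmic plots of growth inhibition versus concentration; DMSO vehicle control.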

The subject of another data set is Aspergillus fumigatus. Kind of data set: Antifungal activity against Aspergillus fumigatus. The class given is functional, organism-based. In short, it runs like this:
as §1

In data set [5] the test system is Cryptococcus neoformans. Kind of data set: Antifungal activity against Cryptococcus neoformans. The class given is functional, organism-based. In short, it runs like this: as §1
The test system of data set [6] is Vero. Kind of data set: Cytotoxicity against Vero cells by neutral red assay. Format: cell-based. Particulars: chlorocebus sabaeus. In outline: as §3
Data set [7] has as its system Cryptococcus neoformans. Kind of data set: Antifungal activity against Cryptococcus neoformans at 20 ug/mL. Format: functional, organism-based.
In data set [8] the test system is Vero. As to the kind of experiment: Cytotoxicity against Vero cells up to 4.76 ug/mL by neutral red assay. Format: cell-based. Particulars: chlorocebus sabaeus.
For data set [9], the system named is LLC-PK1. Kind of data set: Cytotoxicity against LLC-PK1 cells up to 4.76 ug/mL by neutral red assay. The class given is cell-based, Sus scrofa. Particulars: pig.

In brackets after ≈: the same amount, converted by molar mass. Activity calls are given as the source filed them. No cut-off for these calls is given here.

Usually IC50 stands for the midpoint of a concentration-inhibition curve. Low values mean inhibition by little substance, high ones a need for much substance. One may read the IC90 as the concentration at which the effect reaches the 90% level. Lower therefore signals an effect from little substance.

For the compound `Cc1c(O)c(C=O)c(O)c(C(=O)CC(C)C)c1O` [GRANDINOL], the IC50 was 10 µg/mL (≈ 39.6 µM) in the data set with Candida albicans; 21 µg/mL (≈ 83.2 µM) in the data set on Leishmania donovani; 8 µg/mL (≈ 31.7 µM) with Staphylococcus aureus; 7 µg/mL (≈ 27.7 µM) in the data set with LLC-PK1 [4]; 10 µg/mL (≈ 39.6 µM) with Cryptococcus neoformans [5]; 8 µg/mL (≈ 31.7 µM) with Vero [6]. The outcome (in [1]; with Plasmodium falciparum [2]; in the data set on Plasmodium falciparum [3]; in the data set with Aspergillus fumigatus) was inactive. The same compound returned an IC90 with Leishmania donovani of 39 µg/mL (≈ 155 µM).

As for `CC(C)CC(=O)c1c(O)c(C=O)c(O)c(C=O)c1O` [JENSENONE], the outcome (with Cryptococcus neoformans [7]; in data set [1]; in the data set on Plasmodium falciparum [2]; in the data set with Plasmodium falciparum [3]; in the data set on Aspergillus fumigatus) was inactive. Moreover, the IC50 with Candida albicans worked out at 5.5 µg/mL (≈ 20.7 µM); in the data set with Leishmania donovani, 19 µg/mL (≈ 71.4 µM); in the data set with Staphylococcus aureus, 20 µg/mL (≈ 75.1 µM). Also, the Activity result in the data set on Vero [8] and in the data set with LLC-PK1 [9] was “Not Active” throughout. Also, the IC90 in the data set on Leishmania donovani turned out to be 35 µg/mL (≈ 131 µM).

Source of the values: ChEMBL document CHEMBL1144532, “Antiprotozoal and antimicrobial activities of O-alkylated and formylated acylphloroglucinols” (Bioorg Med Chem, 2007).
